GASC1 inh = inhibitors of GASC-1 (KDM4C) histone demethylase, primary screen, biochemical, single concentration HTS; AID 720574, 2013; Lysine-specific demethylase 4C (Homo sapiens), Q9H3R0; hit rate 0.15% among 96,000; GST-KDM4C 2-372, H3K9me3 peptide, LANCE TR-FRET; inhibition, % at 12.5 µM;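 active = mean replicate inhibition above about 25%, with at least 55% of replicates also reaching it, limit read from the data, passing the limit was not always enough; inconclusive = only one of those two conditions met; inactive = neither condition met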
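Material: N-terminal GST-fused human GASC-1 (KDM4C) fragment, residues 2-372. Input: 10 nM enzyme. Incubation: enzyme reaction 30 min, then detection 60 min, both room temperature. Doses: one test concentration per compound. Read-out basis: inhibition from TR-FRET ratio decrease. Detection: LANCE TR-FRET, excitation 340 nm, emissions 618 and 671 nm.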
IDH1 R132H inh = inhibitors of IDH1 R132H reductase, primary screen, biochemical, plate reader, single point. Isocitrate dehydrogenase [NADP] cytoplasmic (Homo sapiens), O75874. diaphorase/resazurin fluorescence, 60 min. inhibition, % at 10 µM. hit rate 0.18% among 70,000. AID 624101, 2012; in the data active = inhibition above about 34%; inconclusive = no clear call, values can overlap the other calls; inactive = below about 11%
Target sequence (O75874 whole entry R132H): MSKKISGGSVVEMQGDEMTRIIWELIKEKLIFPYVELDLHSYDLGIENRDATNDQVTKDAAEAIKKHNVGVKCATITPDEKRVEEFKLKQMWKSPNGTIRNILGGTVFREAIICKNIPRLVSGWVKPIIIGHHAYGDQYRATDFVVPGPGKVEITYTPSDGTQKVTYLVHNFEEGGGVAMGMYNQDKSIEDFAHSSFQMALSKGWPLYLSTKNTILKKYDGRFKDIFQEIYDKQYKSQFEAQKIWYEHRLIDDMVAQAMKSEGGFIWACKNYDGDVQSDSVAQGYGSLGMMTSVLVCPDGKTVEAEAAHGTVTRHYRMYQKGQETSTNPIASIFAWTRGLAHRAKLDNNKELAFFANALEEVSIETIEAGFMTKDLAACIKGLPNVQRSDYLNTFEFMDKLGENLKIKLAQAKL
Pf Dd2 growth = P. falciparum Dd2 growth inhibitors, primary screen, SYBR Green fluorescence, single dose replicates; hit rate 2.3% among 94,000; 72 h; stronger effect = lower value; AID 1159554, 2015; activity change, % at 10 µM; in the data active = activity change below about -80%; inconclusive = no clear call, values can overlap the other calls
T cruzi growth-1 = T. cruzi intracellular proliferation inhibitors, primary screen, cell-based, beta-gal Tulahuen parasites, NIH3T3 host, luminescence; T. cruzi beta-gal in NIH3T3, GalScreen luminescence, 90 h; inhibition, % at 8.34 µM; hit rate 5.9% among 77,000; AID 624255, 2012;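 active = mean inhibition above about 93%, with at least 55% of replicates each passing it, limit read from the data, passing the limit was not always enough; inconclusive = only one of those two conditions holds; inactive = neither condition holds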
T cruzi growth-2 = T. cruzi intracellular proliferation inhibitors, confirmation, cell-based, NIH3T3 host, beta-gal parasite, luminescence, cherry-pick. inhibition, % at 8.35 µM. T. cruzi beta-gal in NIH3T3, GalScreen luminescence, 90 h. AID 651739, 2012. hit rate 72% among 5,600. shares compounds with T cruzi growth-1;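 active = mean replicate inhibition above about 95% and at least 55% of replicates individually reaching it, limit read from the data; inconclusive = only one of the two criteria is met; inactive = neither criterion is met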
T cruzi growth-3 = inhibitors of intracellular T. cruzi replication, confirmation, NIH3T3 host cells, beta-gal parasites, cherry-pick, set 2; shares compounds with T cruzi growth-1; T. cruzi beta-gal in NIH3T3, GalScreen luminescence, 90 h; inhibition, % at 2.09 µM; hit rate 21% among 5,600; AID 651740, 2012;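 active = mean inhibition above about 95%, with at least 55% of replicates also reaching it, limit read from the data; inconclusive = meets just one of the two conditions; inactive = meets neither condition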
3T3 cytotox = cytotoxicity in mouse NIH/3T3 fibroblasts, confirmation, cytotoxicity control for T. cruzi proliferation inhibitor project, cell-based, cherry-pick, single point; shares compounds with T cruzi growth-1; NIH/3T3 viability, CellTiter-Glo ATP luminescence, 90 h; cytotoxicity (signal decrease), % at 8.35 µM; hit rate 14% among 5,600;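 active = mean signal decrease across replicates above about 35% based on untreated-well scatter, with enough replicates individually passing, limit read from the data; inconclusive = no rule stated though some were filed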
3T3 cytotox 2 = NIH/3T3 fibroblast cytotoxicity, confirmation, cytotoxicity control, cell-based, cherry-pick, single point, set 2; shares compounds with T cruzi growth-1; NIH/3T3 viability, CellTiter-Glo ATP luminescence, 90 h; inhibition, % at 24.9 µM; hit rate 56% among 5,600;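 active = mean loss of cell viability signal at or above a set limit, and enough replicates individually reaching it; inconclusive = meets only the mean limit or only the replicate share; inactive = meets neither condition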
Hits are given with their value; - = inactive; ? = inconclusive; . = not tested or not shown; ! = a repeat was not active. A selection: hits, their analogues and other compounds. The true share with any hit is near 5.8%.

SMILES	GASC1 inh	IDH1 R132H inh	Pf Dd2 growth	T cruzi growth-1	T cruzi growth-2	T cruzi growth-3	3T3 cytotox	3T3 cytotox 2
CNC[C@H]1Oc2cc(C#Cc3cccc(F)c3)ccc2S(=O)(=O)N([C@@H](C)CO)C[C@@H]1C	-	-	-	-	.	.	.	.
Cc1ccccc1-c1ccc([C@H]2[C@H](CO)N3CCCCN(S(=O)(=O)c4ccc(F)cc4)C[C@@H]23)cc1	-	.	-	111.9	99.7	109.6	?	103.8
COc1cc(CNC2CCCC2)cc(I)c1OCC(N)=O	.	-	.	.	.	.	.	.
C[C@@H]1CCCCO[C@@H](CN(C)C(=O)C2CCCCC2)[C@@H](C)CN([C@@H](C)CO)C(=O)c2cc(NS(=O)(=O)c3cccs3)ccc2O1	-	-	-	110	-	-	-	-
CC(C)NC(=O)N1[C@H](CO)[C@@H](c2ccc(C#CC3CC3)cc2)[C@@H]1C#N	-	.	-	?	107	-	-	-
O=C(Nc1ccc(F)cc1)N1CCCCN2[C@@H](CO)[C@@H](c3ccc(-c4ccccc4F)cc3)[C@@H]2C1	.	.	-	103	-	106	106	104
Cc1ccc(-c2nnc(SCC(=O)Nc3ccc(Br)c(C)c3C)o2)cc1	.	-	.	.	.	.	.	.
OC[C@@H]1[C@@H](c2ccc(C#CC3(O)CCCC3)cc2)[C@@H]2CN(Cc3cccnc3)CCCCN12	-	.	-	-	.	.	.	.
CC(C)C#Cc1ccc([C@@H]2[C@H](CO)N3CCCCN(S(=O)(=O)Cc4ccccc4)C[C@@H]23)cc1	-	.	-	101.9	104.4	-	47.2	105.1
COc1ccc(C)cc1S(=O)(=O)N(C)CC(=O)O	.	-	.	.	.	.	.	.
C/C=C/c1ccc([C@@H]2[C@@H](CO)N(Cc3ccccn3)[C@H]2CNC(C)=O)cc1	-	.	-	-	.	.	.	.
COc1ccc(C#Cc2ccc([C@@H]3[C@@H](CO)N4CCCCN(C(=O)Nc5ccccc5F)C[C@@H]34)cc2)cc1	-	.	-90.8	126.8	99.1	113.8	-	51.0
O=C(CSc1nc2ccccc2[nH]1)Nc1cccc(Cl)c1	.	-	.	.	.	.	.	.
CS(=O)(=O)N(CC(=O)Nc1ccc(Br)cc1)c1cccc(C(F)(F)F)c1	.	-	.	.	.	.	.	.
C[C@H](CO)N1C[C@H](C)[C@@H](CN(C)Cc2ccc(-c3ccccc3)cc2)Oc2cc(C#CC(C)(C)O)ccc2S1(=O)=O	-	-	-	117	95	116	114	104
Cc1ccc(-c2ccc3c(c2)O[C@@H](CN(C)C(=O)Nc2ccc(F)cc2)[C@@H](C)CN([C@@H](C)CO)S3(=O)=O)cc1	-	-	-	120.7	97.1	-	53.1	80.9
O=C(C[C@H]1CC[C@H]2[C@@H](COC[C@H](O)CN2C(=O)Nc2ccc(Cl)cc2)O1)NCCc1ccncc1	-	.	-	-	.	.	.	.
O=C(C[C@H]1CC[C@H]2[C@@H](COC[C@@H](O)CN2Cc2ccc(Oc3ccccc3)cc2)O1)Nc1nccs1	-	.	-	152.3	101.8	-	-	-
C[C@@H]1CCCCO[C@H](CN(C)S(=O)(=O)c2ccc(Cl)cc2)[C@H](C)CN([C@@H](C)CO)C(=O)c2cc(NC(=O)C3CCCCC3)ccc2O1	-	.	-	108	103	-	-	-
O=C(CSc1ncnc2scc(-c3ccc(Cl)cc3)c12)Nc1ccc2c(c1)OCCO2	.	-	.	.	.	.	.	.
CN(C)CC#Cc1cccc(-c2nc(C(=O)NCc3ccc4c(c3)OCO4)cc3c2[C@@H](CCO)N(S(=O)C(C)(C)C)C3)c1 (some centres undefined)	.	.	.	112	110	108	-	-
C[C@@H]1CN([C@H](C)CO)C(=O)c2cc(C#Cc3ccccc3F)cnc2O[C@@H]1CN(C)S(=O)(=O)c1ccccc1F	-	-	-	106!	107	-	55	54
C[C@@H]1CCCCO[C@@H](CN(C)CC2CC2)[C@H](C)CN([C@H](C)CO)C(=O)c2cc(NC(=O)Nc3ccc(C(F)(F)F)cc3)ccc2O1	-	-	-	-	.	.	.	.
COc1ccc(NC(=O)CSc2nc3c(c(C(F)(F)F)n2)CCCC3)c([N+](=O)[O-])c1	.	-	.	.	.	.	.	.
C[C@H](CO)N1C[C@H](C)[C@@H](CN(C)Cc2ccccc2)OCCCC[C@H](C)Oc2ccc(NC(=O)Nc3cccc4ccccc34)cc2C1=O	-	.	-	.	.	.	.	.
SMILES	GASC1 inh	IDH1 R132H inh	Pf Dd2 growth	T cruzi growth-1	T cruzi growth-2	T cruzi growth-3	3T3 cytotox	3T3 cytotox 2
CC(C)CC#Cc1ccc2c(c1)O[C@H](CN(C)C(=O)Cc1ccccc1)[C@@H](C)CN([C@@H](C)CO)S2(=O)=O	-	-	-	126.9	103.7	111.2	-	104.5
CCn1c(SCC(=O)Nc2c(C)cccc2C)nnc1-c1cnccn1	.	-	.	.	.	.	.	.
O=C(C[C@@H]1CC[C@@H]2[C@H](COC[C@@H](O)CN2Cc2cccc(C(F)(F)F)c2)O1)NCc1ccccc1	-	.	-	-	.	.	.	.
CN1C(=O)c2cc(NC(=O)c3cnccn3)ccc2OC[C@H]2O[C@@H](CC(=O)N[C@@H]3CCN(Cc4ccccc4)C3)CC[C@H]21	-	.	-	106.6	97.1	-	-	-
OC(COc1ccccc1Cl)Cn1nnc2ccccc21 (centres undefined)	.	-	.	.	.	.	.	.
CCc1cnc(N2[C@@H](C#N)[C@@H](c3ccc(C#Cc4ccccc4F)cc3)[C@@H]2CO)s1	-	.	-	100	-	109	-	62
NC(=O)CN(Cc1ccc(F)cc1)S(=O)(=O)c1ccc(Cl)cc1	.	-	.	.	.	.	.	.
C[C@@H]1CN([C@@H](C)CO)C(=O)c2cc(/C=C/c3ccccc3)cnc2O[C@@H]1CN(C)C(=O)Nc1ccccc1F	-	-	-	108.8	-	-	-	24.3

High-throughput results deposited in PubChem BioAssay by Broad Institute.
